Data published in ChEMBL document CHEMBL1145087 (J Med Chem, 2003).

Columns and labels:
Progesterone receptor [1] = target: T1, Progesterone receptor (Homo sapiens, UniProt P06401); experiment: Agonistic activity against human progesterone receptor in T47D breast cancer cells; assay type: functional, cell-based
T1 sequence (P06401 whole entry): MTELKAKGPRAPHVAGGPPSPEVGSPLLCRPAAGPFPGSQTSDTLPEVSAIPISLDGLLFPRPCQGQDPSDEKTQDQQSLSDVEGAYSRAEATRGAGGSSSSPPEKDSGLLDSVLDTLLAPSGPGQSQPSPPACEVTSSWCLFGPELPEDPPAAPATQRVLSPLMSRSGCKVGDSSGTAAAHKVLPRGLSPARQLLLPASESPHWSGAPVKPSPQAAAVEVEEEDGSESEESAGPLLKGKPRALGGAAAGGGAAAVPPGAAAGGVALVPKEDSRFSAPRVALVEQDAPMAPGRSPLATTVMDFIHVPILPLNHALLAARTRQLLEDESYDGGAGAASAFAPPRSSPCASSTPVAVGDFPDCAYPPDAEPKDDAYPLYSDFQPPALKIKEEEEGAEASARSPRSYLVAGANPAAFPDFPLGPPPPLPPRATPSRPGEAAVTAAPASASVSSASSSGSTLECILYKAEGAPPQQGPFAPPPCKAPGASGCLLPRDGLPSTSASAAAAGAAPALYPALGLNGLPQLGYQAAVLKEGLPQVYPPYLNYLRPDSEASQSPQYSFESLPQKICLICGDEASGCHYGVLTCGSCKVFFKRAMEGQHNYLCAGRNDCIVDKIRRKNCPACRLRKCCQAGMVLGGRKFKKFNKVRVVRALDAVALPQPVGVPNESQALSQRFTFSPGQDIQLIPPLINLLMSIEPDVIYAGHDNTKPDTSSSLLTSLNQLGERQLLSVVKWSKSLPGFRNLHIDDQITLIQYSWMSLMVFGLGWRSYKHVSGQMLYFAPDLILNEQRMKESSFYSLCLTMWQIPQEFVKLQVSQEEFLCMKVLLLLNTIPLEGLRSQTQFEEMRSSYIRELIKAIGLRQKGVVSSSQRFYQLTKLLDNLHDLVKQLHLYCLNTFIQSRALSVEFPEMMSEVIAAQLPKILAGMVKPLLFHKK

Homo sapiens [2] = species: Homo sapiens; experiment: Relative potency for human mineralocorticoid and progesterone receptors
[3] = target: T2, Progesterone receptor (Homo sapiens) (UniProt P06401); experiment: Percent agonistic effect towards human progesterone receptor in T47D breast cancer cells; assay type: functional, cell-based
T2 sequence (whole entry): T1 sequence (P06401 whole entry)

Estrogen receptor [4] = target: T3, Estrogen receptor (Homo sapiens, UniProt Q92731+P03372)
Glucocorticoid receptor [5] = target: T4, Glucocorticoid receptor (Homo sapiens, UniProt P04150)
T4 sequence (P04150 whole entry): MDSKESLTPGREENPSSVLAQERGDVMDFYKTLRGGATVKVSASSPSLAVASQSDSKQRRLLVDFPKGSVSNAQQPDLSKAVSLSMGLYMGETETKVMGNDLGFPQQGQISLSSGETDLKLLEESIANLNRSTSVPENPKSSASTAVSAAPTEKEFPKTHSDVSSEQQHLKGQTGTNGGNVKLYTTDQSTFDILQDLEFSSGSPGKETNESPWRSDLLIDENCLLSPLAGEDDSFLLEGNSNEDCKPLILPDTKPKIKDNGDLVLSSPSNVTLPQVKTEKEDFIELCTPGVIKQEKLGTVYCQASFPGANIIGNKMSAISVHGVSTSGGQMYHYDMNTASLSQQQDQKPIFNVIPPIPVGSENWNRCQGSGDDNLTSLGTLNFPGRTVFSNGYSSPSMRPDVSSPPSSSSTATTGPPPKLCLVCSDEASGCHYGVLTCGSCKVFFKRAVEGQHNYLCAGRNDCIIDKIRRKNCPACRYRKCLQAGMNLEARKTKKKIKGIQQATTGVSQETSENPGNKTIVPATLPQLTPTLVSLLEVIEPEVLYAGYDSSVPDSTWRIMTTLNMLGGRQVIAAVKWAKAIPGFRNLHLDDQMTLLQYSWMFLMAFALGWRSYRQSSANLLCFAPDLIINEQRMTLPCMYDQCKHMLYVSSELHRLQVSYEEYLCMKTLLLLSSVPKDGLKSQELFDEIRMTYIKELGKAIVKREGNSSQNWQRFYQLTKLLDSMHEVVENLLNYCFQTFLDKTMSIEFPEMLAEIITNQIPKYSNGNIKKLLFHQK

Glucocorticoid receptor [6] = target: T4, Glucocorticoid receptor; experiment: Inhibition of Dexamethasone binding to human glucocorticoid receptor expressed in baculovirus […] cells
Homo sapiens [7] = species: Homo sapiens; experiment: Relative potency for human estrogen and progesterone receptors
Estrogen receptor [8] = target: T3, Estrogen receptor; experiment: Antagonistic efficacy against human estrogen receptor; assay type: functional
In short: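 Cotransfection LUC reporter assay for hER. Antagonist efficacy is the % maximal inhibition of a standard agonist (estradiol is the reference agonist for hER) applied at its EC50.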

Progesterone receptor [9] = target: T1, Progesterone receptor; experiment: Agonistic activity against human progesterone receptor in CV-1 cells; assay type: functional, cell-based
Androgen receptor = target: T5, Androgen receptor (Homo sapiens, UniProt P10275)
T5 sequence (P10275 whole entry): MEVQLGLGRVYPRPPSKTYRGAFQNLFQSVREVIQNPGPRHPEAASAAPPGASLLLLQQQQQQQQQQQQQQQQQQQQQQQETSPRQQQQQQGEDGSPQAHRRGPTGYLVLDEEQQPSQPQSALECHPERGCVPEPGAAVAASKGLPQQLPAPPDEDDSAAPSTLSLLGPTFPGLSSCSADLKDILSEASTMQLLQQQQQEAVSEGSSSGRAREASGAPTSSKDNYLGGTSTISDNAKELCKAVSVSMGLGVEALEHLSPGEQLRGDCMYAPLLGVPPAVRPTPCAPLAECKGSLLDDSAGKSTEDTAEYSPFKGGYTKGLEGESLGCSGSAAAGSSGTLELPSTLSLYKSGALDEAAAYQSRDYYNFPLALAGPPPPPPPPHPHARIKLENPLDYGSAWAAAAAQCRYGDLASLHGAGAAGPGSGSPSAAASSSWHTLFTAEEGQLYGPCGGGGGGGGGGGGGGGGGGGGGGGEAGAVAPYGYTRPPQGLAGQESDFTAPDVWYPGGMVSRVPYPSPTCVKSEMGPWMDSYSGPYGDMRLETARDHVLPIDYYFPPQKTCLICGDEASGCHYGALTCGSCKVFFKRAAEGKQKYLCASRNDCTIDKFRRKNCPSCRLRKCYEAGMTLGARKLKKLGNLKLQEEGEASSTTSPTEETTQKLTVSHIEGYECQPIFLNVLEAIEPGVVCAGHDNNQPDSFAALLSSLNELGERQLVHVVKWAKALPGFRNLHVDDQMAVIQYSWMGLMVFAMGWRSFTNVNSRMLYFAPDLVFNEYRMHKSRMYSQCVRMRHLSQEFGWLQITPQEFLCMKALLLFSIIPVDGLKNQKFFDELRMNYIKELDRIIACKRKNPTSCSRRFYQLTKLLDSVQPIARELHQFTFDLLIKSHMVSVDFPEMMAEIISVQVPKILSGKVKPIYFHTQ

Row | EC50 (Progesterone receptor [1]) [nM] | Ratio (Homo sapiens [2]) | Efficacy [3] [%] | IC50 (Glucocorticoid receptor [5]) [nM] | Ki (Glucocorticoid receptor [6]) [nM] | Ratio (Homo sapiens [7]) | EC50 (Progesterone receptor [9]) [nM] | SMILES | IC50 (Estrogen receptor [4]) [nM] | Efficacy (Estrogen receptor [8]) [%] | IC50 (Androgen receptor) [nM]
1 | 9 | > 1000 | 43 | 297 | 232 | > 1000 | 1.4 | CC1=CC(C)(C)Nc2ccc3c(c21)/C(=C/c1ccccc1C)Oc1c(F)cccc1-3 | 2443 | 41 | 
2 | 11 | > 1000 | 45 | 250 | 321 | > 1000 | 2.1 | CC1=CC(C)(C)Nc2ccc3c(c21)/C(=C/c1ccccc1)Oc1c(F)cccc1-3 |  |  | 900
3 | 18 | 167 | 51 | 77 | 270 | > 1000 | 2 | CCc1ccccc1/C=C1\Oc2ccc(F)cc2-c2ccc3c(c21)C(C)=CC(C)(C)N3 |  |  | 

Row | SMILES | EC50 (Progesterone receptor [1]) [nM] | Ratio (Homo sapiens [2]) | Efficacy [3] [%] | IC50 (Glucocorticoid receptor [5]) [nM] | Ki (Glucocorticoid receptor [6]) [nM] | Ratio (Homo sapiens [7]) | EC50 (Progesterone receptor [9]) [nM] | IC50 (Estrogen receptor [4]) [nM] | Efficacy (Estrogen receptor [8]) [%] | IC50 (Androgen receptor) [nM]
4 | CC1=CC(C)(C)Nc2ccc3c(c21)/C(=C/c1ccncc1C)Oc1ccc(F)cc1-3 | 4.6 | 511 | 46 | 245 | 232 | 255 |  | 1149 | 44 | 
5 | CC1=CC(C)(C)Nc2ccc3c(c21)/C(=C/c1ccsc1)Oc1ccc(F)cc1-3 | 5.5 | > 1000 | 48 | 100 | 84 | > 1000 | 0.71 | 3488 | 36 | 215
